From ChEMBL document CHEMBL1275434, “In vitro evaluation of CBR-2092, a novel rifamycin-quinolone hybrid antibiotic: studies of the mode of action in Staphylococcus aureus” (Antimicrob Agents Chemother, 2008)
pIC50: −log10 of the molar value. Converted amounts (≈) assume the structure as drawn. The source made the active and inactive calls. No cut-off for these calls is given here.

Legend:
Staphylococcus aureus [1] = experiment: Antimicrobial activity against Staphylococcus aureus CB1880 harboring rpoB R484H mutant gene by broth microdilution method; assay type: functional
Method in brief: (§1)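 CLSI broth microdilution MIC in MHII broth with 0.002% (vol/vol) polysorbate 80. Isolates came from daily stepwise broth passage at sub-MIC drug (MHII without polysorbate 80, 10^6 CFU/ml inoculum, 20–24 h shaking at 37°C), were purified drug-free, and were sequenced at target loci.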

Staphylococcus aureus [2] = experiment: Antimicrobial activity against rifampin-sensitive Staphylococcus aureus CB190 harboring rpoB Q468L mutant gene by broth microdilution method; assay type: functional
Method in brief: (§2)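 CLSI broth microdilution MIC in cation-adjusted Mueller-Hinton (MHII) broth supplemented with 0.002% (vol/vol) polysorbate 80, included to limit compound loss to plastic surfaces.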

Staphylococcus aureus [3] = experiment: Antimicrobial activity against Staphylococcus aureus CB1418 harboring rpoB H481Y and gyrA D705N mutant genes selected after 0.1 ug/ml drug exposure by broth microdilution method
Staphylococcus aureus [4] = experiment: Antimicrobial activity against Staphylococcus aureus CB190 by broth microdilution method; assay type: functional
Staphylococcus aureus [5] = experiment: Antimicrobial activity against Staphylococcus aureus CB1523 harboring rpoB H481Y and gyrA A26V mutant genes selected after 0.25 ug/ml drug exposure by broth microdilution method; assay type: functional
Method in brief: (§3)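 CLSI broth microdilution in cation-adjusted Mueller-Hinton (MHII) broth supplemented with 0.002% (vol/vol) polysorbate 80 to limit compound loss to plastic. Strains are spontaneous single-step mutants isolated on agar from an rpoB H481Y parent (RN4220 background), purified through drug-free passage with the resistance phenotype re-verified as stable before testing; target loci genotyped by PCR amplification and sequencing.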

Staphylococcus aureus [6] = experiment: Inhibition of DNA synthesis in quinolone-resistant Staphylococcus aureus CB814 harboring gyrA S84L and parC S80F mutant genes assessed as decrease in [methyl-3H]thymidine incorporation at 0.5 ug/ml; assay type: functional, organism-based
Method in brief: (§4)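 Macromolecular synthesis time course in S. aureus, measuring incorporation of [methyl-3H]thymidine (DNA), [5,6-3H]uridine (RNA) or [2,3-3H]D-alanine (cell wall). At each time point, incorporation is expressed as percent of the DMSO-treated control culture. Incorporation at time zero is set to 100%.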

[7] = Inhibition of Staphylococcus aureus RpoB H481Y mutant
Method in brief: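 Recombinant S. aureus σA RNA polymerase holoenzyme carrying RpoB H481Y. Single-round transcription of the pGL2B-T7A1-G-less template. The 272-nt G-less RNA product is quantified by gel electrophoresis. IC50 is the concentration that inhibits 50% of product formed without inhibitor.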

Staphylococcus aureus [8] = experiment: Antimicrobial activity against Staphylococcus aureus CB1891 harboring […], parE P587S and parE F638V mutant genes by broth microdilution method
Staphylococcus aureus [9] = experiment: Antimicrobial activity against Staphylococcus aureus CB1522 harboring by broth microdilution method; assay type: functional
Staphylococcus aureus [10] = experiment: Antimicrobial activity against Staphylococcus aureus CB1419 harboring rpoB H481Y and gyrA G572D mutant genes selected after 0.1 ug/ml drug exposure by broth microdilution method
Staphylococcus aureus [11] = experiment: Antimicrobial activity against Staphylococcus aureus CB1524 harboring rpoB H481Y and gyrA G773V mutant genes selected after 0.25 ug/ml drug exposure by broth microdilution method; assay type: functional; method in brief: as §3
Staphylococcus aureus [12] = experiment: Antimicrobial activity against Staphylococcus aureus CB814 harboring […] and parC S80F mutant genes by agar dilution method; assay type: functional
Method in brief: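 CLSI agar dilution MIC with cation-adjusted Mueller-Hinton (MHII) agar as the base medium.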

Staphylococcus aureus [13] = experiment: Inhibition of cell wall synthesis in quinolone-resistant Staphylococcus aureus CB814 harboring gyrA S84L and parC S80F mutant genes assessed as decrease in [2,3-3H]D-alanine incorporation at 0.5 ug/ml; assay type: functional, organism-based; method in brief: as §4
Staphylococcus aureus [14] = experiment: Antimicrobial activity against Staphylococcus aureus CB815 harboring rpoB H481Y, gyrA […] and parC S80F mutant genes by broth microdilution method; assay type: functional; method in brief: as §2
Staphylococcus aureus [15] = experiment: Antimicrobial activity against Staphylococcus aureus CB1326 harboring rpoB H481Y and gyrA S784F mutant genes selected after 0.2 ug/ml drug exposure by broth microdilution method; assay type: functional
Method in brief: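 CLSI broth microdilution MIC in cation-adjusted Mueller-Hinton (MHII) broth with 0.002% (vol/vol) polysorbate 80. Single-step mutants were selected on agar […], purified by drug-free passage, their phenotype re-verified, and resistance loci sequenced.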

Staphylococcus aureus [16] = experiment: Antimicrobial activity against rifampin-sensitive Staphylococcus aureus CB190 harboring rpoB E473 mutant gene by broth microdilution method; assay type: functional; method in brief: as §2
Staphylococcus aureus [17] = experiment: Antimicrobial activity against Staphylococcus aureus CB1887 harboring rpoB R484H, L520 deficient gyrA, […], R236 duplicated parC and parC H103Y mutant genes selected after ABT-719 exposure for 20 days by agar dilution method; assay type: functional; conditions: CB1887, 480 h
Staphylococcus aureus [18] = experiment: Inhibition of RNA synthesis in rifamycin-resistant Staphylococcus aureus CB370 harboring rpoB H481Y mutant gene assessed as decrease in [5,6-3H]uridine incorporation at 0.5 ug/ml; assay type: functional, organism-based; method in brief: as §4
Staphylococcus aureus [19] = experiment: Antimicrobial activity against Staphylococcus aureus CB808 harboring quinolone-resistant parC S80F mutant gene by broth microdilution method; assay type: functional; method in brief: as §2
Staphylococcus aureus [20] = experiment: Antimicrobial activity against Staphylococcus aureus CB1333 harboring rpoB H481Y, parC S80F and parE L517F mutant genes selected after 0.8 ug/ml drug exposure by broth microdilution method; assay type: functional
Staphylococcus aureus [21] = experiment: Antimicrobial activity against rifampin-sensitive Staphylococcus aureus CB190 harboring rpoB D471G mutant gene by broth microdilution method; assay type: functional; method in brief: as §2
Staphylococcus aureus [22] = experiment: Antimicrobial activity against Staphylococcus aureus CB1887 harboring rpoB R484H, L520 deficient gyrA, […], R236 duplicated parC and parC H103Y mutant genes selected after ABT-719 exposure for 20 days by broth microdilution method; assay type: functional; conditions: CB1887, 480 h
Method in brief: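 CLSI broth microdilution MIC in MHII with 0.002% polysorbate 80 against strains from 20–21 days of stepwise passage of rifamycin- and/or quinolone-resistant parents; CBR-2092 passages used MHII with 0.002% polysorbate 80.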

Staphylococcus aureus [23] = experiment: Antimicrobial activity against Staphylococcus aureus CB1884 by broth microdilution method; assay type: functional; method in brief: as §1
Staphylococcus aureus [24] = experiment: Antimicrobial activity against Staphylococcus aureus CB1884 harboring rpoB R484H mutant gene, L520 deficient gyrA gene, gyrA S84L mutant gene, R236 duplicated par C gene and parC H103Y mutant gene; assay type: functional
Staphylococcus aureus [25] = experiment: Antimicrobial activity against Staphylococcus aureus CB811 harboring quinolone-resistant gyrA S84L mutant gene by broth microdilution method; assay type: functional; method in brief: as §2
Staphylococcus aureus [26] = experiment: Inhibition of protein synthesis in rifamycin-resistant Staphylococcus aureus CB370 harboring rpoB H481Y mutant gene assessed as decrease in L-[3,4,5-3H]leucine incorporation at 0.5 ug/ml; assay type: functional, organism-based
Method in brief: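 Time-course radiolabel incorporation in S. aureus cultures with test agent. Precursors: [methyl-3H]thymidine (DNA), [5,6-3H]uridine (RNA), L-[3,4,5-3H]leucine (protein), [2,3-3H]D-alanine (cell wall). At each time point, incorporation with agent is expressed relative to the DMSO-treated control culture as percent incorporation. Time-zero incorporation is set to 100%.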

Staphylococcus aureus [27] = experiment: Inhibition of RNA synthesis in Staphylococcus aureus CB190 assessed as decrease in [5,6-3H]uridine incorporation at 0.5 ug/ml; assay type: functional, organism-based

Work on CO[C@H]1/C=C/O[C@@]2(C)Oc3c(C)c(O)c4c(O)c(c(/C=N/N5CCC(N(C)C6([C@@H]7CCN(c8c(F)cn9c(=O)c(C(=O)O)cc(C%10CC%10)c9c8C)C7)CC6)CC5)c(O)c4c3C2=O)NC(=O)/C(C)=C\C=C\[C@H](C)[C@H](O)[C@@H](C)[C@@H](O)[C@@H](C)[C@H](OC(C)=O)[C@@H]1C yielded an MIC (Staphylococcus aureus [1]) of 0.12 µg/mL (≈ 0.0996 µM), an MIC (Staphylococcus aureus [2]) of 0.25 µg/mL (≈ 0.207 µM) and an MIC (Staphylococcus aureus [3]) of 0.5 µg/mL (≈ 0.415 µM). The MIC (Staphylococcus aureus [4]) was 0.015 µg/mL (≈ 0.0124 µM), the MIC (Staphylococcus aureus [5]) was 1 µg/mL (≈ 0.83 µM) and the Activity (Staphylococcus aureus [6]) was “Active”. The pIC50 [7] was < 4.60, the MIC (Staphylococcus aureus [8]) was 0.03 µg/mL (≈ 0.0249 µM) and the MIC (Staphylococcus aureus [9]) was 0.25 µg/mL (≈ 0.207 µM). The MIC (Staphylococcus aureus [10]) was 1 µg/mL (≈ 0.83 µM), the MIC (Staphylococcus aureus [11]) was 2 µg/mL (≈ 1.66 µM) and the MIC (Staphylococcus aureus [12]) was 0.06 µg/mL (≈ 0.0498 µM). For the same molecule, the Activity (Staphylococcus aureus [13]) was “Active”, the MIC (Staphylococcus aureus [14]) was 1 µg/mL (≈ 0.83 µM) and the MIC (Staphylococcus aureus [15]) was 0.5 µg/mL (≈ 0.415 µM). For the same molecule, the MIC (Staphylococcus aureus [16]) was 0.25 µg/mL (≈ 0.207 µM), the MIC (Staphylococcus aureus [17]) was > 8 µg/mL and the Activity (Staphylococcus aureus [18]) was “Active”. The MIC (Staphylococcus aureus [19]) was 0.015 µg/mL (≈ 0.0124 µM), the MIC (Staphylococcus aureus [20]) was 16 µg/mL (≈ 13.3 µM) and the MIC (Staphylococcus aureus [21]) was 0.25 µg/mL (≈ 0.207 µM). The MIC (Staphylococcus aureus [22]) was > 250 µg/mL, the MIC (Staphylococcus aureus [23]) was 64 µg/mL (≈ 53.1 µM) and the Time (Staphylococcus aureus [24]) was 65 min. The MIC (Staphylococcus aureus [25]) was 0.015 µg/mL (≈ 0.0124 µM), the Activity (Staphylococcus aureus [26]) was “Active” and the Activity (Staphylococcus aureus [27]) was “Active”.
